# What was measured:
# [1] = tested on: CCl4-intoxicated Nep−/− mice; assay: Captopril or losartan co-treatment of CCl4-intoxicated Nep−/− mice; type: in vivo, mouse; conditions: losartan 5 mg/kg/day or captopril 4 mg/kg/day for four weeks, vs non-treated fibrotic Nep−/− mice, n = 6
# How it was run: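 Nep−/− mice (C57BL/6J background, male and female, 10–12 weeks) exposed to CCl4 at 1L/min three times weekly for four weeks, with phenobarbital 3.0 mg/kg/day in drinking water. Losartan or captopril co-treatment ran through the same four weeks. Sirius red-stained sections scored by morphometry; portal pressure recorded in mm Hg; hepatic Col1a1 mRNA by qPCR. Mean ± SEM.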
# [2] = tested on: fibrotic WT (C57BL6/J) mice; assay: Entresto study: oral treatment of fibrotic WT mice; type: in vivo, mouse; conditions: oral 100 mg/kg for 14 days; fibrotic mice vs control
# How it was run: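 Male and female WT mice, 10–12 weeks, made fibrotic over 7 weeks by i.p. CCl4 plus either ethanol in drinking water or Western diet. Entresto tablet (49mg/51mg) crushed and resuspended in 0.9% NaCl; valsartan and sacubitril prepared the same way. Dosed orally for 14 days until sacrifice. Portal pressure measured at the end; hepatic Col1a1 mRNA also assessed. Mean ± SEM.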
# [3] = tested on: primary mouse HSC (WT and Nep−/−); assay: Western blot of ROCK, p-moesin and p-ERK in primary HSCs; type: cell-based; conditions: NPY 1 nM, 24 h, compared with WT cells
# How it was run: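 Primary HSCs from WT and Nep−/− mice were cultured at least one week until fully activated. They were seeded at 300,000 cells/well in DMEM with 20% FBS, and buffers were free of Zn and EDTA. […] Protein was read by western blot with GAPDH as loading control.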
# [4] = tested on: primary mouse HSC (WT and Nep−/−); assay: mRNA expression; type: cell-based; conditions: NPY 1 nM, 24 h
# [5] = tested on: WT mice; assay: Intraperitoneal injection of NPYFL or its C-terminal fragments in WT mice; type: in vivo, mouse; conditions: i.p., 72 hours, n = 6/group
# [6] = tested on: primary mouse HSC (WT and Nep−/−); assay: Collagen gel contraction assay; type: cell-based; conditions: primary mouse HSCs on collagen gels, NPY 0–100 nM, 0–48 h; Nep−/− vs WT
# How it was run: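 Primary HSCs were isolated from WT and Nep−/− mice and cultured at least one week until fully activated. 1 × 10^4 cells were embedded in 1 mg/mL collagen gels, in triplicate per group. […] Gel area was tracked from images taken at fixed camera distance over time, as % of initial surface; mean ± SEM, n = 3–6.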
# [7] = tested on: primary HSCs from Nep−/− mice; assay: Immunofluorescence and confocal microscopy of collagen I and αSMA; type: cell-based, mouse; conditions: full-length NPY, 24 h
# How it was run: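 Primary Nep−/− HSCs, activated by at least one week of culture, were serum-starved 12 h. […] Cells were fixed in 4% paraformaldehyde and permeabilized with 1% Triton X-100, each 10 min at 37°C, then blocked 1 h in 1% BSA. Anti-collagen I (1:50) and anti-α-SMA (1:200) ran overnight at 4°C, secondaries (1:3000) 2 h, with DAPI counterstain. Confocal fluorescence was quantified from three independent experiments.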
# [8] = tested on: primary Nep−/− HSCs; assay: Determination of cellular cAMP; type: cell-based, mouse; conditions: serum starved, full-length NPY 1 nM or mix of C-terminal fragments 30 μM, 30 min (methods), 24 h (Figure 4F), n = 3–4
# How it was run: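 HSCs isolated from WT and Nep−/− mice were cultured at least one week (fully activated) in DMEM/20% FBS with penicillin-streptomycin, in Zn- and EDTA-free buffers. […] Competitive cAMP ELISA, normalised to total protein; mean ± SEM.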
compound,measurement,setting,value
CCCCc1nc(Cl)c(CO)n1Cc1ccc(-c2ccccc2-c2nn[nH]n2)cc1 [losartan],hepatic Col1a1 mRNA expression,[1],significantly reduced
same,portal pressure,[1],significantly reduced
CCCCC(=O)N(Cc1ccc(-c2ccccc2-c2nnn[nH]2)cc1)[C@H](C(=O)O)C(C)C [valsartan],"portal pressure, single components of Entresto",[2],Neither valsartan nor sacubitril were able to significantly reduce portal pressure
C[C@H](CS)C(=O)N1CCC[C@H]1C(=O)O [captopril],hepatic Col1a1 mRNA expression,[1],significantly reduced
same,portal pressure,[1],significantly reduced
Neuropeptide Y [NPY],ROCK protein and p-moesin expression (western blot),[3],increased further
same,Col1a1 mRNA level,[4]; Nep−/− HSCs,decreased
same,Tgfβ1 mRNA level,[4]; Nep−/− HSCs,decreased
same,Acta2 mRNA expression,"[4]; Nep−/− HSCs, compared with WT control",induced
same,Col1a1 mRNA level,[4]; WT HSCs,increased
same,Tgfβ1 mRNA level,[4]; WT HSCs,increased
same,hepatic Acta2 mRNA expression,[5],significantly induced
same,"hepatic mRNA expression of the main fibrotic markers, Col1a1 and Tgfβ1",[5],induced
same,portal pressure,[5],increase
same,HSC contraction (decrease of gel surface),[6],induced more HSC contraction
same,αSMA expression (immunofluorescence),[7],increased
same,cAMP measurements (pmol cAMP per mg of total protein),[8],reduction
CCOC(=O)[C@H](C)C[C@@H](Cc1ccc(-c2ccccc2)cc1)NC(=O)CCC(=O)O [sacubitril],"portal pressure, single components of Entresto",[2],Neither valsartan nor sacubitril were able to significantly reduce portal pressure

# Reference: publication PMC9989826 (Cell Reports, 2023)
